Data taken from the RNAGym collection of RNA variant scans (doi:10.1038/nmeth.2970).

B1: NELF-E aptamer (parent)
chain: CCCAACGACUGCCGAGCGAGAUUACGCUUGAGCGCCCCACUGAGGAUGCCCACGGGCGAUUGGGGCACGG

Variants of: B1
Assay: HiTS-RAP
Details: with NELF-E (Drosophila)
How it was run: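 Kd came from weighted Hill fits to the first binding curve, with intensities normalised to sequencing intensity and averaged per sequence, keeping only fits whose variance was below 1,000,000. That curve was imaged on an Illumina GAIIx flowcell, where sequenced aptamer DNA templates with a T7 promoter and ter site had been transcribed in situ by T7 RNA polymerase and halted by GST-Tus (30 minutes, 37°C). Before each image, clusters equilibrated for 30 minutes at room temperature with NELF-E-mOrange at 0.064 to 1000 nM in HEPES binding buffer.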

Variant	Kd
U10C A19G	4.87 nM
U10C U22G	5.75 nM
U10G G32U	5.18 nM
U10G G32C	4.38 nM
U10G G32A	4.44 nM
U10A G14U	6.38 nM
U10A G14A	7.05 nM
U10G G54U	6.86 nM
U10G G54A	12 nM
U10G G64U	7.3 nM
U10G G64A	7.4 nM
U10G G64C	6.95 nM
U10G C12U	4.41 nM
U10G C12G	5.4 nM
U10G C12A	5.88 nM
A8U U29G	5.87 nM
A8U U29C	6.56 nM
A8U U29A	4.61 nM
C9G A31G	8.03 nM
C9G A31U	7.5 nM
U10G A19G	5.12 nM
U10G A19U	4.96 nM
C9G C33U	5.9 nM
U10A C13G	5.83 nM

Variant	Kd
C9G A21U	6.36 nM
C9G A21G	6.86 nM
U10C C12G	5.94 nM
U10G A24U	6.04 nM
U10G A24G	5.18 nM
U10G A24C	4.94 nM
U10G A52U	14.9 nM
U10G A52G	4.22 nM
U10G A52C	5.8 nM
C9G G26A	5.39 nM
C9G G26U	8.09 nM
U10G U22A	5.58 nM
C9G A52U	14.9 nM
C9G A52G	4.79 nM
C9G A52C	7.38 nM
U10A C12G	6.47 nM
C9U U29G	5.3 nM
U10G G63C	43 nM
U10G G63A	16.5 nM
U10G G63U	10.9 nM
U10A U23G	5.54 nM
U10A U23C	5.46 nM
C9U C13G	5.59 nM
C9U C13U	5.14 nM

Variant	Kd
C9G G42A	56.8 nM
C9G G42U	7.6 nM
A8U U47G	5.6 nM
A8U U47A	15.7 nM
U10C U23G	5.12 nM
U10C G16U	5.14 nM
U10G C25A	4.07 nM
U10G C25G	5.26 nM
U10G C25U	5.86 nM
U10G C53A	5.46 nM
U10G C53G	6.55 nM
U10G C53U	3.77 nM
U10A C53U	5.03 nM
C9G G48A	8.11 nM
U10A G26A	5.22 nM
C9G U22G	5.5 nM
C9G U22C	6.33 nM
C9G U28G	6.8 nM
C9G U28A	5.64 nM
C9G U28C	9.43 nM
C9G G56U	6.71 nM
C9G G56A	7.64 nM
C9G G64A	8.13 nM
C9G G64C	5.75 nM

Variant	Kd
C9G G64U	8.07 nM
U10G A46G	38.8 nM
U10G A46U	65.4 nM
C9G C53U	4.66 nM
C9G C36U	8.98 nM
C9G G14U	6.47 nM
C9G G14A	6.55 nM
U10G G34U	5.54 nM
U10G G34C	13.2 nM
U10G G34A	6.95 nM
U10G C38U	9.49 nM
U10G C38G	7 nM
U10G C38A	39.8 nM
U10G G42U	23.2 nM
U10G G42A	42.8 nM
C9G C51A	8.9 nM
C9G C51U	8.2 nM
U10A U22G	5.49 nM
C9G G11U	6 nM
C9G G11A	6.35 nM
U10A A31G	9.84 nM
U10A A31U	5.78 nM
U10A C57U	5.96 nM
U10G G20A	5.57 nM

Variant	Kd
U10G G20U	6.08 nM
U10G C17G	4.78 nM
U10G C17U	4.88 nM
U10G C17A	5.07 nM
U10G C49U	18.7 nM
U10G C49A	20.2 nM
U10G C49G	7.15 nM
U10G C40U	63.9 nM
U10G C40G	5.38 nM
U10A A24G	5.63 nM
U10G A21U	5.53 nM
U10G A21G	5.45 nM
U10G A21C	4.39 nM
C9G C37A	15.8 nM
C9G C37U	16.1 nM
U10G C50U	14 nM
U10G C50G	7.26 nM
U10G C50A	16.6 nM
C9U C12G	6.92 nM
C9G C17G	5.43 nM
C9G C17U	4.67 nM
C9G U47G	5.29 nM
C9G U47A	11.9 nM
C9G G30U	6.64 nM

Variant	Kd
C9G G30A	4.33 nM
C9G G63A	15.9 nM
C9G G63U	10.3 nM
U10G G45U	7.35 nM
U10G G45A	68.6 nM
U10C U29G	6.02 nM
U10C U29C	7.71 nM
U10G G14A	5.01 nM
U10G G14U	5.99 nM
U10G G14C	6.25 nM
U10G C51G	4.43 nM
U10G C51A	9.77 nM
U10G C51U	6.95 nM
C9A U10G	5.43 nM
U10G G18U	5.3 nM
U10G G18A	5.37 nM
C9G G32A	4.88 nM
U10G G56C	27.1 nM
U10G G56A	9.45 nM
U10G G56U	5.31 nM
C9U	5.19 nM
C9G	5.17 nM
C9A	5.07 nM
C9U U10G	5.19 nM

Variant	Kd
C9G A43U	80.5 nM
C9G A43G	30.4 nM
C9G A67U	8.77 nM
C9G A67G	6.17 nM
U10C G55A	8.56 nM
U10C G55U	9.22 nM
C9G G18A	6.15 nM
C9G G18U	6.65 nM
C9G G54U	6.83 nM
C9G G54A	17 nM
U10A G11U	7.2 nM
U10G C35A	7.32 nM
U10G C35U	16.3 nM
U10G C35G	6.33 nM
U10G A67C	5.03 nM
U10G A67U	6.91 nM
U10G A67G	5.45 nM
C9U U23G	5.63 nM
C9G G65U	7.11 nM
C9G G65C	16.4 nM
C9G G65A	4.83 nM
C9G C66U	5.54 nM
U10G C27A	5.02 nM
U10G C27G	4.93 nM

Variant	Kd
U10G C27U	3.87 nM
C9G G20A	6.64 nM
C9G G20U	7.26 nM
U10G C36U	6.99 nM
U10G C36G	6.55 nM
U10G C36A	9.48 nM
U10C G11U	5.91 nM
U10G G26U	5.07 nM
U10G G26C	17.4 nM
U10G G26A	4.15 nM
C9G C38U	8.24 nM
U10G A39C	19.7 nM
U10G A39U	24.6 nM
U10G A39G	10.1 nM
C9G U10A	6.51 nM
C9G U10G	5.46 nM
C9G U10C	5.98 nM
C9G G16A	5.72 nM
C9G G16U	6.45 nM
U10A A67U	9.22 nM
U10A A67G	4.3 nM
C9G A59U	30.4 nM
C9G A59G	64.3 nM
A8U U10G	5.41 nM

Variant	Kd
A8U U10A	6.91 nM
A8U U10C	5.96 nM
C9G C25G	6.33 nM
C9G C25U	7.05 nM
U10G A43G	18.8 nM
U10G A43U	75.2 nM
U10G A43C	75.8 nM
C9G C27U	4.83 nM
C9G A46G	47.4 nM
C9G A46U	68.3 nM
C9U U22G	5.55 nM
U10G G48A	8.83 nM
U10G G48U	6.92 nM
C9G G62U	10 nM
C9G G62A	26.9 nM
U10G G58U	8.62 nM
C9U G16U	7.34 nM
C9G C13U	5.15 nM
C9G C13G	5.48 nM
C9G C13A	7.19 nM
U10C A24G	5.38 nM
U10A A19G	6.65 nM
C9G A39U	29.8 nM
C9G A39G	9.62 nM

Variant	Kd
C9U G11U	5.56 nM
U10G A31C	6.21 nM
U10G A31U	5.87 nM
U10G A31G	6.79 nM
C9U G20U	7.82 nM
C9G G44A	17.8 nM
C9G G44U	9.09 nM
U10A U29C	5.24 nM
U10A U29G	5.61 nM
C9G C12A	4.67 nM
C9G C12U	5.9 nM
C9G C12G	5.75 nM
U10G G55A	8.64 nM
U10G G55U	6.13 nM
U10G G55C	7.54 nM
C9U A19G	5.01 nM
U10G C37U	12.2 nM
U10G C37G	6.84 nM
U10G C37A	14.8 nM
U10G G11U	5.48 nM
U10G G11A	6.15 nM
U10G G11C	5.59 nM
U10G A15G	4.72 nM
U10G A15C	3.77 nM

Variant	Kd
U10G A15U	5.99 nM
C9G U61A	35.2 nM
C9G U61C	89.2 nM
C9G C50A	23.5 nM
C9G C50U	13.5 nM
C9G C50G	7.4 nM
C9G G55A	10.3 nM
C9G G55U	8.84 nM
C9U U41G	5.98 nM
C9G G34A	9.14 nM
U10A A39G	11.6 nM
U10G G16A	5.62 nM
U10G G16C	6.96 nM
U10G G16U	6.08 nM
C9U A24G	5.62 nM
U10C C57U	4.92 nM
C9G U29G	5.58 nM
C9G U29C	6.28 nM
C9G U29A	6.02 nM
U10C U61A	33.1 nM
U10C U61C	41.4 nM
U10G C66A	5.44 nM
U10G C66G	4.43 nM
U10G C66U	4.66 nM

Variant	Kd
U10G C33A	5.76 nM
U10G C33U	5.07 nM
U10G C33G	5.96 nM
U10C A67U	5.45 nM
A8U U41G	6.19 nM
A8U U41C	85.6 nM
U10A G16U	5.86 nM
U10A U61A	26 nM
U10G G44U	9.69 nM
U10G G44A	45.2 nM
U10G G44C	34.8 nM
C9G A24G	5.84 nM
C9G A24U	7.67 nM
C9G U41C	80.7 nM
C9G U41G	6.14 nM
C9G U41A	79.4 nM
A8U U28C	8.73 nM
A8U U28G	7.11 nM
A8U U28A	5.05 nM
U10G G30U	5.29 nM
U10G G30C	5.8 nM
U10G G30A	4.59 nM
C9G C49U	23.1 nM
U10C C13G	5.55 nM

Variant	Kd
U10G G62A	16.9 nM
U10G G62C	67.3 nM
U10G G62U	6.99 nM
C9G C57U	7.56 nM
C9G U23C	4.37 nM
C9G U23G	5.35 nM
C9G U23A	6.12 nM
U10C C53U	3.84 nM
C9G A15G	6.64 nM
C9G A15U	7.39 nM
U10G C57A	11.8 nM
U10G C57U	5.61 nM
U10G C57G	7.81 nM
U10G A59U	71.4 nM
U10G A59G	57.3 nM
C9G U60C	11.4 nM
C9G U60G	6.72 nM
A8U U22G	6.1 nM
A8U U22C	5.14 nM
U10G C13G	4.78 nM
U10G C13A	5.77 nM
U10G C13U	4.7 nM
C9U G14U	6.79 nM
C9U G14A	6.66 nM

Variant	Kd
U10C G64A	9.5 nM
C9G A19U	7.14 nM
C9G A19G	5.58 nM
U10A A15G	3.62 nM
C9G G45A	35.6 nM
C9G G45U	5.69 nM
C9G C35U	14.3 nM
C9G C35G	7.59 nM
C9U C17G	6.19 nM
U10G G65A	4.82 nM
U10G G65U	6.08 nM
U10G G65C	17 nM
A8U U23G	6.17 nM
A8U U23C	5.3 nM
U10C G14U	4.95 nM
C9U G65U	6.78 nM
C9A U22G	3.88 nM
U10C	4.6 nM
U10G	4.49 nM
U10A	4.9 nM
A8U U61C	71.4 nM
A8U U61A	29.9 nM
